Fewer inactive variants are shown than the library holds.

Yeast fitness data for 37 variants are collected here from the RNAGym collection of RNA variant scans (doi:10.1126/science.aae0568).

First the molecules themselves.
B1: tRNA (parent)
chain: GUUCCGUUGGCGUAAUGGUAACGCGUCUCCCUCCUAAGGAGAAGACUGCGGGUUCGAGUCCCGUACGGAACG

Variants of B1 are the subject of this series. As to the kind of experiment: yeast fitness relative to wild type (ratio to wild type); higher = fitter; tRNA-Arg(CCU), competitive growth, 37 C, YPD. The gist of the method: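 Genotype frequency changes were the basis for Darwinian fitness relative to wild type. The frequencies came from 100-nucleotide paired-end sequencing of gene amplicons from the start population and each end population of pooled yeast strains with tRNA-Arg(CCU) gene variants at the native locus. Competition ran in YPD at 37°C for 24 hours in six replicates, genotypes needed ≥ 100 starting reads, and estimates < 0.5 were set to 0.5.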
Turning to GUUCCGUUCGCGUAAUGGUAACGCGACUCCCUCCUAAGGCGAAGACUGCGGGUUUGAGUCCCGUAAGGUACG [G9C U26A A40C C55U C66A A69U], the yeast fitness was at most 0.5.

Consider GUUCCGUUGGCGUAAUGGUAACGCCUCUCCCUCCUAAGGAGAAGACUGUGAGUUCGAGUCCCGUCCGGCACG [G25C C49U G51A A65C A69C], for which the yeast fitness was at most 0.5.

With GUUCCAUUGGCGUAAUGGUAACGCGUCUCCCUUCUAAGGAGAAGACUGCAGCUUCGAGUCCCGUCCGGAACG [G6A C33U G50A G52C A65C], the yeast fitness is at most 0.5.

As for GUUCGGUUGGCGUAAUGGUAACGCGUCUCCCUCCUAAGGAGAAGACUCCGGGUUCGAGUCCCGUACGGUACG [C5G G48C A69U], the yeast fitness was found to be 0.587.

Consider GUUCCGUUGGCGUAAUGGUAACGCGUAUCGCUCCUAAGGACAAGACUGCGGGUUCGAGUCCCGUACGGAACG [C27A C30G G41C], for which the yeast fitness is at most 0.5.

As for GUUCCGUUGGCGUAAUGGUAACGCGUCUCCCUCCUAAGGAGAAGACUGCAGGUUCGACUCCCGUAUGGAACG [G50A G58C C66U], the yeast fitness stood at 0.649.

Turning to GUUCCGUUGGCGUUCUGGUAACGCGUCUCCCUCCUAAGGGGAAGACUGCGGGUUCCAGUCCCGUACCGAACG [A14U A15C A40G G56C G67C], the yeast fitness was at most 0.5.

As to GUUCCGUUGGCGUAAUGGUAACGCGUCUCCCUCCUAGGGAGAAAACUGCGGGUUCGAGUCCCGUCCGGAACG [A37G G44A A65C], the yeast fitness stood at 0.561.

Regarding GUUCCGUUGGCGUAAUGGUAACGCGUCUCCCUCCUAAGGAGAAGAAUGAGGGUUCGAGUCACGUACGGAACG [C46A C49A C61A], the yeast fitness was at most 0.5.

With GUUCCGUUGGCGUAAUGGUAACGCGUUUCCCUCCUAAAGAGAAGACUGCGGGUUCGAGUCCCGUACGGAACG [C27U G38A], the yeast fitness came out at 0.773.

GUUCCGUUGGCGUAAUGGUAACGCGUCUCCCUCGUCAGGAGAAGACUGCGGGUUCGAGUCCCGUACGGACCG [C34G A36C A70C]: the yeast fitness was at most 0.5.

For GUUCCGUUGGCGUACUGGUAACGAGUCUCCCUCCUAAGGAGAAGACUGCGGGUUCGAGUCCCGUACGGAACG [A15C C24A], the yeast fitness is at most 0.5.

For the variant GUUCCGUCGGCGUAAAGGUAACGCGUUUCCCUCCUAAGGAGAAGACUGCGGGUUGGAGUCCCGUACGGAACG [U8C U16A C27U C55G], the yeast fitness turned out to be 0.691.

In the case of GUUCUGUUGGCGUAAUGGUAACGCGUCUCCCUCCUACGGAGAAGACUGCGGGUUCGAGUCGCGUACGGAACG [C5U A37C C61G], the yeast fitness is at most 0.5.

Consider GUUCCGUUGGCGUAAUGGUAACGCGCCUCCCACUUAACGAGAAGACUGCGAGUUCGAGUUCUGUACGGAACG [U26C U32A C34U G38C G51A C60U C62U], for which the yeast fitness is at most 0.5.

Consider GUUCCGCUGGCGUGAUGGUAACGCGUCUUCUUUCUAAGGAGAAGACUGCGGGUUCGAGUCCCGUACGGAACG [U7C A14G C29U C31U C33U], for which the yeast fitness was found to be 0.592.

GUUCCGUUGGCGUAAUGGUAACGCGUCUCCCUCCUAUGGAGAAGUCUGCGGGUUCGAGUCCCGUACGGAACG [A37U A45U]: the yeast fitness came out at 0.64.

Take GCUACGUUGGCGUAAUAGUAACGCGUCUCCCUCCUAAGGAGAAGACUGCGGGUUCGAGUGCCGUACGGAACG [U2C C4A G17A C60G]: the yeast fitness is at most 0.5.

Turning to GUUCCGUUGGCGUAAAGGUAACGCGUCUCCAUCCUAAGGAGAAGACUGCGGGUUCGAGUCCCGUACUGAACG [U16A C31A G67U], the yeast fitness was at most 0.5.

On to GUUCCGUUGGCGUAAUGGUAAUGCGUCAUCCUCCUAAAGAGAAGACUGCGGGUUCGAGUCCCGUACGGAACG [C22U U28A C29U G38A], for which the yeast fitness was at most 0.5.

As for GUUUCGUUGGCGUAAUGAUACCGCGUCUCCCUCCUAAGGAGAAGACUCCGGGUUCGAGUCCCGUACGGAACG [C4U G18A A21C G48C], the yeast fitness is at most 0.5.

For GUUGCGUUGGCGUACUGGUAACGCGUCUCCCUCCUAAGGAGAAGACUGCGGGUUCGAGUCCCGUAUGGAACG [C4G A15C C66U], the yeast fitness was 0.539.

GUUCCGUUGGCGUAAUGGUAACGCGUCUCCCUCCUAAGGAGAAGACUGAGGGUUCGAGUCCCGUACCGAACG [C49A G67C]: the yeast fitness stood at 0.825.

GUUCCGUUGGCGUAAUGGUGACGCGUCUCCCUCCUAAUGAGACGACUGCGGGUUCGUGUCCCGUACGGAACG [A20G G38U A43C A57U]: the yeast fitness was at most 0.5.

As for GUUCCGUUGGCGUAAUGGUAACGCGUCUUCCUCCUAAGGAGAAGACUGCGGGUUCGAGUCCCCUACGGAACG [C29U G63C], the yeast fitness worked out at 0.728.

For GUUCCGUUGGCGUCAUGGUAACGCGUCUUCCUCCUGAGGAGAAGUCUGCGGGUUCGAGUCCCGUACGGAUCG [A14C C29U A36G A45U A70U], the yeast fitness is at most 0.5.

For the variant GUUCCGUUGGUGUAAUGGUAACGCGUCUCCCUCCUAAGGAGAAGACUGCGGGUUCGACUCCCGUACGGAACG [C11U G58C], the yeast fitness was determined as 0.925.

Take GUUCCGUUGGCGUAAUGGUAGCGCGUCUCCCACCUAAGGAGAAGACUGCGGGUUCGAGUCCCGUACGGAACG [A21G U32A]: the yeast fitness worked out at 0.661.

In the case of GUUCCGUUGGCGUAAUGGUACCGCGUCUCUCUCCUAAGGAGAAGGCUGCGGGUUCGAGUCCCGUACGGAACG [A21C C30U A45G], the yeast fitness is at most 0.5.

Regarding GUUCGGUUGGAGUAAUGGCCACGCGUCUCCCUACUAAGGAGAAGACUGCGGGUUCGAGUCGCGUACGGAACG [C5G C11A U19C A20C C33A C61G], the yeast fitness is 0.676.

On to GUUCCGUUGGCGUAAUGGUAAUGCGUCUCCCUCCUAAGGAGAAGACUGCGGGUUCGACUCCCGUCCGGAACG [C22U G58C A65C], for which the yeast fitness was at most 0.5.

Take GUUCCGUUGGUGUAAUGGUAACGCGUCUCCCUCCUGAGGAGAAGACUCCGGGUUCGAGUCCCGUCCGGAACG [C11U A36G G48C A65C]: the yeast fitness was 0.675.

As for GUUCCGUUGGCGUAAUGGUAACGCGUCUCCCUCCUAAGGACACGACUGCGGGUUCGAGUCCCGUAAGGAACG [G41C A43C C66A], the yeast fitness was 0.699.

On to GUCCCGUCGGCGUAAUGGUAACGCGUGUCCCUACUAAGGAGAAGACUGCGGGUUCGAGUCCCGUACGGAACG [U3C U8C C27G C33A], for which the yeast fitness is at most 0.5.

GUUCCGUUGGCGUAAUGGUAACGCGUCUCCGUGCUAAGGAGAAGACUGCGGGUUCGUGUCCCGUUCGGAACG [C31G C33G A57U A65U]: the yeast fitness is at most 0.5.

Take GUUCCGUUGGUGUAAUGAUAACCCGUCUCCCUCUUAAGGAGAAGACUGCGGGUUCGAGACCCGUACGGACCG [C11U G18A G23C C34U U59A A70C]: the yeast fitness was at most 0.5.

For the variant GUUCUGUUCGCGUAAUGGUAACACGUCUCCCUCCUAAGGAGAAGACUGCAGGUUCGAGUCCCGUUCGGAACG [C5U G9C G23A G50A A65U], the yeast fitness was at most 0.5.
